Key:
[1] = target: Serine/threonine-protein kinase DCLK2 (Homo sapiens) (UniProt Q8N568); assay: Inhibition of full length recombinant GST-tagged human DCAMKL2 expressed in baculovirus expression system at 1 uM by FRET assay relative to control
[2] = target: Casein kinase I isoform delta (Homo sapiens) (UniProt P48730); assay: Inhibition of CK1delta (unknown origin) at 1 uM by FRET assay relative to control
[3] = target: Calcium/calmodulin-dependent protein kinase type 1D (Homo sapiens) (UniProt Q8IU85); assay: Inhibition of CaMK1delta (unknown origin) at 1 uM by FRET assay relative to control
[4] = target: Activin receptor type-2B (Homo sapiens) (UniProt Q13705); assay: Inhibition of recombinant GST-tagged human ACVR2B catalytic domain (185 to 488 residues) expressed in baculovirus expression system at 1 uM by FRET assay relative to control
[5] = target: Leukocyte tyrosine kinase receptor (Homo sapiens) (UniProt P29376); assay: Inhibition of recombinant GST-tagged human LTK cytoplasmic domain (440 to 864 residues) expressed in baculovirus expression system at 1 uM by FRET assay relative to control
Procedure, shortened: (§1)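 Part of a 220-kinase panel run at a single concentration of 1 μM. Z′-LYTE format: phosphorylation of a labelled peptide read by FRET. Values reported as percent inhibition.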

[6] = target: Leucine-rich repeat serine/threonine-protein kinase 2 (Homo sapiens) (UniProt Q5S007); assay: Inhibition of recombinant GST-tagged human LRRK2 catalytic domain (970 to 2527 residues) expressed in baculovirus expression system at 1 uM by FRET assay relative to control
Procedure, shortened: (§2)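 Single-point screen at 1 μM compound in a 220-kinase panel run by Life Technologies (SelectScreen). Z′-LYTE format: phosphorylation of a labeled peptide substrate read by FRET. Values are reported as percent inhibition.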

[7] = target: Insulin receptor (Homo sapiens) (UniProt P06213); assay: Inhibition of recombinant His-tagged human InsR (1011 to 1382 residues) expressed in baculovirus expression system at 1 uM by FRET relative to control; procedure, shortened: as §2
[8] = target: Insulin-like growth factor 1 receptor (Homo sapiens) (UniProt P08069); assay: Inhibition of recombinant His-tagged human IGF1R cytoplasmic domain (960 to 1397 residues) expressed in baculovirus expression system at 1 uM by FRET relative to control; procedure, shortened: as §2
Sequence of Insulin-like growth factor 1 receptor (Homo sapiens) (P08069 31-736 limits assumed): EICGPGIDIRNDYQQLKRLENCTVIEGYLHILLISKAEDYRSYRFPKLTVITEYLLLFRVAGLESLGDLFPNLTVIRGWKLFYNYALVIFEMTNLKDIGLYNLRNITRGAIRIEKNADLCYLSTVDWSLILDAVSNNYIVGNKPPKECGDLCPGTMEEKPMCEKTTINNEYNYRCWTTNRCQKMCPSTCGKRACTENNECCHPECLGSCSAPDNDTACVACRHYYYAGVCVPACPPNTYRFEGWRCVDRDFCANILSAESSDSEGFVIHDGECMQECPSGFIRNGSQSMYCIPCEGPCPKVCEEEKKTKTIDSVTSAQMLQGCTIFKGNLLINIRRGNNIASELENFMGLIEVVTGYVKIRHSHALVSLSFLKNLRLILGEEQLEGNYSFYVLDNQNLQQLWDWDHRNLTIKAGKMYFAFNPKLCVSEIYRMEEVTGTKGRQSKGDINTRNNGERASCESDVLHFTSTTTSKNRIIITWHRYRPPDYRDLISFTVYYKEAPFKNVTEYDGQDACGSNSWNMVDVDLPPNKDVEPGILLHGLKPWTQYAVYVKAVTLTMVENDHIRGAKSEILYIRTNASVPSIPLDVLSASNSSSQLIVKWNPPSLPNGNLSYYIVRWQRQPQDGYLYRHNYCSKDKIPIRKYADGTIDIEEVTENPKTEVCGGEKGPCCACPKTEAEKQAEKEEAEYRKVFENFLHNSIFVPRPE
Sequence of Insulin-like growth factor 1 receptor (Homo sapiens) (P08069 741-1367 limits assumed): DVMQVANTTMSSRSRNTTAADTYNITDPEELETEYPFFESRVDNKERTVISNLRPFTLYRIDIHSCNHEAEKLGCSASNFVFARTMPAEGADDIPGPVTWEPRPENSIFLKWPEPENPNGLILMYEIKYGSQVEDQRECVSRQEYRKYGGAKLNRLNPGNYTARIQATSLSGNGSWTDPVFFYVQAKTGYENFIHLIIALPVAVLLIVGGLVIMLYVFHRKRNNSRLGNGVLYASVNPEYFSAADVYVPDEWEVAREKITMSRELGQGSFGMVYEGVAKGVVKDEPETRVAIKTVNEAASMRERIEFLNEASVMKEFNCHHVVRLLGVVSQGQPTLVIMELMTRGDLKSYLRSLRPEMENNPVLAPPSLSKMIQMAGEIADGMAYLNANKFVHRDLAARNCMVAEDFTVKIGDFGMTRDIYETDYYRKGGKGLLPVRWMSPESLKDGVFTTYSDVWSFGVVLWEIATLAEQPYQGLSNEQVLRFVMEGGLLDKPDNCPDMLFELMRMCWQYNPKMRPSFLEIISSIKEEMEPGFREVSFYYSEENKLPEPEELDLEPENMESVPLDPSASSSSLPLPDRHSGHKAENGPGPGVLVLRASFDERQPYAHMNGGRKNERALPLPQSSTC

[9] = target: Beta-adrenergic receptor kinase 1 (Homo sapiens) (UniProt P25098); assay: Inhibition of recombinant full length His-tagged human GRK2 expressed in baculovirus expression system at 1 uM by FRET relative to control
[10] = target: Eukaryotic elongation factor 2 kinase (Homo sapiens) (UniProt O00418); assay: Inhibition of recombinant full length GST-tagged human eEF2K expressed in Escherichia coli at 1 uM by FRET assay relative to control
[11] = target: PAS domain-containing serine/threonine-protein kinase (Homo sapiens) (UniProt Q96RG2); assay: Inhibition of recombinant GST-tagged human PASK catalytic domain expressed in baculovirus expression system at 1 uM by FRET assay relative to control; procedure, shortened: as §2
[12] = target: Mitogen-activated protein kinase 14 (Homo sapiens) (UniProt Q16539); assay: Inhibition of recombinant full length GST-tagged human p38alpha expressed in Escherichia coli at 1 uM by FRET assay relative to control
[13] = target: SRSF protein kinase 3 (Homo sapiens) (UniProt Q9UPE1); assay: Inhibition of recombinant full length N-terminal GST-tagged human MSSK1 expressed in baculovirus at 1 uM by FRET assay relative to control
Sequence of SRSF protein kinase 3 (Homo sapiens) (Q9UPE1 whole entry): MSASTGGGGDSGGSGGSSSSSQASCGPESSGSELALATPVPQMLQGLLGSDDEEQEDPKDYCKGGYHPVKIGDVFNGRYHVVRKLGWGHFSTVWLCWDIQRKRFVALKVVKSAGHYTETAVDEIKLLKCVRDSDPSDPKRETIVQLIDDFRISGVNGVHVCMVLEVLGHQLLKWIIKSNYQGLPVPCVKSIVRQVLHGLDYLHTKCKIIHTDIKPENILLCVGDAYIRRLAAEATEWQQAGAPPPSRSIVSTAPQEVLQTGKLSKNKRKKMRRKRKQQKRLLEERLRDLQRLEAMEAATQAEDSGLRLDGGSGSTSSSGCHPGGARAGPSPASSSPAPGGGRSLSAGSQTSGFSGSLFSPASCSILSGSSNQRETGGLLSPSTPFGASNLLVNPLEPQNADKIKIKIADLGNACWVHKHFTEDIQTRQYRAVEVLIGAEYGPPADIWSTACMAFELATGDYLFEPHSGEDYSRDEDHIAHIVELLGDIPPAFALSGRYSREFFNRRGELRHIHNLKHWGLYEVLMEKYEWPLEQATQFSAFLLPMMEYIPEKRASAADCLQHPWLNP

[14] = target: MAP kinase-interacting serine/threonine-protein kinase 2 (Homo sapiens) (UniProt Q9HBH9); assay: Inhibition of recombinant human N-terminal full length GST-tagged MKNK2 expressed in baculovirus at 1 uM by FRET assay relative to control
[15] = target: Dual specificity protein kinase TTK (Homo sapiens) (UniProt P33981); assay: Inhibition of recombinant full length GST-tagged human TTK expressed in baculovirus expression system at 1 uM by FRET assay relative to control
Sequence of Dual specificity protein kinase TTK (Homo sapiens) (P33981 whole entry, the tested form may be a part): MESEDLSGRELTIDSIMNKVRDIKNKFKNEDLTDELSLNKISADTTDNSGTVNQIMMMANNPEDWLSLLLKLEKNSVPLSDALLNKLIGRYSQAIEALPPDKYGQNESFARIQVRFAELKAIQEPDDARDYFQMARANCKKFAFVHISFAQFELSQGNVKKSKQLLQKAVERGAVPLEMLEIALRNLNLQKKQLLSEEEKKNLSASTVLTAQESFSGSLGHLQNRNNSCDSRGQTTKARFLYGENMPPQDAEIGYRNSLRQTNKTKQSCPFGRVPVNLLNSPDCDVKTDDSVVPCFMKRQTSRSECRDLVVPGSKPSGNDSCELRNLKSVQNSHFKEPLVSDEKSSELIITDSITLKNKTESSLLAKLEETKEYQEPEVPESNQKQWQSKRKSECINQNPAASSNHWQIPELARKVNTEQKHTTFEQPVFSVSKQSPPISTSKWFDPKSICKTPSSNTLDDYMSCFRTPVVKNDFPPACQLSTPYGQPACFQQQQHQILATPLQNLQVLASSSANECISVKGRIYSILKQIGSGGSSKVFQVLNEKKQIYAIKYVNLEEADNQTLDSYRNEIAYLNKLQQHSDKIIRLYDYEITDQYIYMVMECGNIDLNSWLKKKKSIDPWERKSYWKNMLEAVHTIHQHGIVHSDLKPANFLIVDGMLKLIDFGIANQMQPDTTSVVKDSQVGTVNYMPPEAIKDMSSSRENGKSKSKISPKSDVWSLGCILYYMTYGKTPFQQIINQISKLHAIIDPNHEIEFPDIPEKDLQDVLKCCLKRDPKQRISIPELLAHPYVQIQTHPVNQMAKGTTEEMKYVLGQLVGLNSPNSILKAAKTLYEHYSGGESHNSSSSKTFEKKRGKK

[16] = target: High affinity nerve growth factor receptor (Homo sapiens, UniProt P04629); assay: Inhibition of recombinant His-tagged human TrkA cytoplasmic domain (441 to 796 residues) expressed in baculovirus expression system at 1 uM by FRET assay relative to control
Sequence of High affinity nerve growth factor receptor (P04629 33-796 limits assumed): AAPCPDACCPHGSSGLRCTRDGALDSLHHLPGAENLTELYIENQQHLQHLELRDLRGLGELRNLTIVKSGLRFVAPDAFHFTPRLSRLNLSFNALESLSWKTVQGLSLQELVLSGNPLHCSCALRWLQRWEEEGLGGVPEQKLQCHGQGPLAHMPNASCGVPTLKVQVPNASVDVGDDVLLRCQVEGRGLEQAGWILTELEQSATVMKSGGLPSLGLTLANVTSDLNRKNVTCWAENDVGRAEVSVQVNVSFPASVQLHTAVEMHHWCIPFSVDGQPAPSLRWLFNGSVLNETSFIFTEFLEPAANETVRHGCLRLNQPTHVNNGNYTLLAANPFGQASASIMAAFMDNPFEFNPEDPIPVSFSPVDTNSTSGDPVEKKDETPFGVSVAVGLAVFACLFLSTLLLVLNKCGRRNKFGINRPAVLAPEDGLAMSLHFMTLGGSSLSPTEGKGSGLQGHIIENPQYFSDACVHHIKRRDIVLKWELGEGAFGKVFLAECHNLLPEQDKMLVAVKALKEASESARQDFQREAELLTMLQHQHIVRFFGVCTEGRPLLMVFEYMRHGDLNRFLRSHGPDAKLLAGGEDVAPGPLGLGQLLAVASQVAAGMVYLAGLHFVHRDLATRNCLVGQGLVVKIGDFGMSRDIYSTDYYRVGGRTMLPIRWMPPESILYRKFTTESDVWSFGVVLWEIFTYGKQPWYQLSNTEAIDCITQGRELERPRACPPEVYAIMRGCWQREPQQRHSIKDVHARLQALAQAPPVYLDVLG
Procedure, shortened: (§3)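 Single-concentration screen at 1 μM in Life Technologies SelectScreen, across a 220-kinase panel. Z′-LYTE format measures phosphorylation of a labeled peptide by FRET. Results are reported as percent inhibition.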

[17] = target: Tyrosine-protein kinase Tec (Homo sapiens) (UniProt P42680); assay: Inhibition of recombinant full length His-tagged human TEC cytoplasmic domain expressed in baculovirus expression system at 1 uM by FRET assay relative to control
[18] = target: Serine/threonine-protein kinase TBK1 (Homo sapiens) (UniProt Q9UHD2); assay: Inhibition of recombinant full length GST-tagged human TBK1 expressed in insect cells at 1 uM by FRET assay relative to control; procedure, shortened: as §3
[19] = target: Tyrosine-protein kinase Srms (Homo sapiens) (UniProt Q9H3Y6); assay: Inhibition of recombinant full length GST-tagged human Srm cytoplasmic domain expressed in baculovirus expression system at 1 uM by FRET assay relative to control; procedure, shortened: as §1
[20] = target: cGMP-dependent protein kinase 1 (Homo sapiens) (UniProt Q13976); assay: Inhibition of PKG1alpha (unknown origin) at 1 uM by FRET assay relative to control
[21] = target: Receptor-type tyrosine-protein kinase FLT3 (Homo sapiens, UniProt P36888); assay: Inhibition of recombinant His-tagged human FLT3 cytoplasmic domain expressed in baculovirus expression system by FRET assay
[22] = target: Adenosine receptor A2a (Homo sapiens) (UniProt P29274); assay: Binding affinity to recombinant human A2A adenosine receptor at 10 uM relative to control
Sequence of Adenosine receptor A2a (Homo sapiens) (P29274 whole entry): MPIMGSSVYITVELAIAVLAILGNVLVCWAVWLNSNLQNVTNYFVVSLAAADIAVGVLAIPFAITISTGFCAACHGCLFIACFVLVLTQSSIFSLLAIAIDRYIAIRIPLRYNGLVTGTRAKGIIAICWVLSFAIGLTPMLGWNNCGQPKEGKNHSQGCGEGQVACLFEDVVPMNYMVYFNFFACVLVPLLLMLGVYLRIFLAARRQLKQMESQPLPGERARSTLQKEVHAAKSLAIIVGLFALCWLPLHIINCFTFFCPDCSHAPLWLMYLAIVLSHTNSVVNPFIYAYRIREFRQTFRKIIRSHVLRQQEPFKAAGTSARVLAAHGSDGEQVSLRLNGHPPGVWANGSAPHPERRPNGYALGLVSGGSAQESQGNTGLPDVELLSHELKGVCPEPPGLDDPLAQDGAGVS
Procedure, shortened: (§4)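 Broad radioligand-binding and enzyme screening panel covering 42 targets (biogenic amine and neuropeptide receptors, ion channels, neurotransmitter transporters, acetylcholinesterase). Single test concentration of 10 μM. Results expressed as binding relative to control, with a hit defined as >50% of control.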

[23] = target: Muscarinic acetylcholine receptor M2 (Homo sapiens) (UniProt P08172); assay: Binding affinity to recombinant human M2 acetylcholine receptor at 10 uM relative to control; procedure, shortened: as §4
Sequence of Muscarinic acetylcholine receptor M2 (Homo sapiens) (P08172 whole entry): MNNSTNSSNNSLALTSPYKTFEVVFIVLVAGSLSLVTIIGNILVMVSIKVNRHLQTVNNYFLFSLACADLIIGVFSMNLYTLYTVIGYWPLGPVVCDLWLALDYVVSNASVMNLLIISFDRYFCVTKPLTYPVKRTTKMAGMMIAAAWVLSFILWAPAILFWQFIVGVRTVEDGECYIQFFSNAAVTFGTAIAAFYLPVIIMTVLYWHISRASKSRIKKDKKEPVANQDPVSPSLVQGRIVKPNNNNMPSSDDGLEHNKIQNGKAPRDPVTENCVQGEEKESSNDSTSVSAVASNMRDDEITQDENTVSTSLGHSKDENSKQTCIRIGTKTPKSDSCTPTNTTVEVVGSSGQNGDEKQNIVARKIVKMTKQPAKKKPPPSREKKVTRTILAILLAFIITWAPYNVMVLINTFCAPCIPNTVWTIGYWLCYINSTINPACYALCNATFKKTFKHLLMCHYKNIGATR

[24] = target: Nicotinic acetylcholine receptor alpha-1/beta-1/delta/epsilon (Homo sapiens) (UniProt P02708+P11230+Q07001+Q04844); assay: Binding affinity to (alpha1)2beta1deltaepsilon nAChR (unknown origin) receptor at 10 uM relative to control; assay type: protein-complex assay; procedure, shortened: as §4
[25] = target: Peroxisome proliferator-activated receptor alpha (Homo sapiens) (UniProt Q07869); assay: Binding affinity to recombinant human PPARalpha at 10 uM relative to control; procedure, shortened: as §4
[26] = target: 5-hydroxytryptamine receptor 2B (Homo sapiens) (UniProt P41595); assay: Binding affinity to 5HT2B receptor (unknown origin) receptor at 10 uM relative to control; procedure, shortened: as §4
Sequence of 5-hydroxytryptamine receptor 2B (Homo sapiens) (P41595 whole entry): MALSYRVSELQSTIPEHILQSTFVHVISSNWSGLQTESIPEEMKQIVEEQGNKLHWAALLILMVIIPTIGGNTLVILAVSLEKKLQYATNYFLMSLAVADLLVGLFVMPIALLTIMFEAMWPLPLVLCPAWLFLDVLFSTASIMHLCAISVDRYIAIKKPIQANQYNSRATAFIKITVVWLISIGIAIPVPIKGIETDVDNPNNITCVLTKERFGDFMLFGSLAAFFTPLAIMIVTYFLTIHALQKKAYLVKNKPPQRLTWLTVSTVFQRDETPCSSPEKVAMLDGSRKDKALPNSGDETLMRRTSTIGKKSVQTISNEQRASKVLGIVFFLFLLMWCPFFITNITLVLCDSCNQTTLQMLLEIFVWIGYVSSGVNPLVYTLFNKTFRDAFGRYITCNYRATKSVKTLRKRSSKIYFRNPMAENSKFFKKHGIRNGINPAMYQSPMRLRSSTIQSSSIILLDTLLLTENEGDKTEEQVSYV

[27] = target: 5-hydroxytryptamine receptor 4 (Homo sapiens) (UniProt Q13639); assay: Binding affinity to 5HT4e receptor (unknown origin) receptor at 10 uM relative to control; procedure, shortened: as §4

SMILES: CC(C)n1nc(-c2cnc(N)c(OC(F)(F)F)c2)cc1[C@H]1[C@@H]2CN(C3COC3)C[C@@H]21
- inhibition [1]: -1.6%
- inhibition [2]: 10%
- inhibition [3]: 2.8%
- inhibition [4]: -0.8%
- inhibition [5]: 9.8%
- inhibition [6]: 15.7%
- inhibition [7]: 16.6%
- inhibition [8]: 9.3%
- inhibition [9]: -2.5%
- inhibition [10]: 4.4%
- inhibition [11]: -0.6%
- inhibition [12]: 1.1%
- inhibition [13]: 6.5%
- inhibition [14]: 12.3%
- inhibition [15]: 14.2%
- inhibition [16]: 67.1%
- inhibition [17]: -1.5%
- inhibition [18]: 9.4%
- inhibition [19]: -2.5%
- inhibition [20]: 0.1%
- IC50 [21]: 709 nM
- Activity [22]: > 50%
- Activity [23]: > 50%
- Activity [24]: > 50%
- Activity [25]: > 50%
- Activity [26]: > 50%
- Activity [27]: > 50%

SMILES: Nc1ncc(-c2cc([C@H]3[C@@H]4CN(C5COC5)C[C@@H]43)n(CC3CC3)n2)cc1C(F)(F)F
- inhibition [1]: -0.8%
- inhibition [2]: -0.3%
- inhibition [3]: 11.1%
- inhibition [4]: -2.1%
- inhibition [5]: 31.5%
- inhibition [6]: 20.6%
- inhibition [7]: 11.9%
- inhibition [8]: 13.8%
- inhibition [9]: 2.1%
- inhibition [10]: -5.1%
- inhibition [11]: 4.5%
- inhibition [12]: 5.8%
- inhibition [13]: -2.4%
- inhibition [14]: 0.9%
- inhibition [15]: 11.2%
- inhibition [16]: 56.1%
- inhibition [17]: 4.8%
- inhibition [18]: 5.3%
- inhibition [19]: 4%
- inhibition [20]: -1.1%
- IC50 [21]: 238 nM
- Activity [22]: > 50%
- Activity [23]: > 50%
- Activity [24]: > 50%
- Activity [25]: > 50%
- Activity [26]: > 50%
- Activity [27]: > 50%

— ChEMBL document CHEMBL4118097, “Selective Inhibitors of Dual Leucine Zipper Kinase (DLK, MAP3K12) with Activity in a Model of Alzheimer's Disease” (J Med Chem, 2017)
